Results gathered from unrelated publications.
pIC50: −log10 of the molar value.

Structure (SMILES)	cell line	test	setting	pIC50
CN1/C(=N/c2ccc(Cl)cc2)c2cc(C(N)=O)nc3c(N)c(Cl)c(N)c1c23	Calu-3	cell growth or viability		4.98
CC(C)C[C@H](NC(=O)[C@H](Cc1ccccc1)NC(=O)c1cnccn1)B(O)O	SJSA-1	cell growth or viability, ATP luminescence		7.96
COc1c(C)c(OS(=O)(=O)c2ccc3ccccc3c2)c(C)c(OS(=O)(=O)c2ccc3ccccc3c2)c1C(=O)/C=C/c1ccccc1	FaDu	cell growth or viability, SRB	72 h	< 4.30
O=c1[nH]cc(S(=O)(=O)Nc2cccc(-c3nnc(-c4cccc(Cl)c4)o3)c2)c(=O)[nH]1	NCI-H441	cell growth or viability, MTT	24 h	5.37
CC(=O)O[C@H]1C(=O)[C@@]2(C)[C@H]([C@H](OC(=O)c3ccccc3)[C@]3(O)C[C@H](OC(=O)[C@H](O)[C@@H](NC(=O)c4ccccc4)c4ccccc4)C(C)=C1C3(C)C)[C@]1(OC(C)=O)CO[C@@H]1C[C@@H]2O	Panc02	cell growth or viability, CCK-8	72 h	7.08
O=c1c(O)c(-c2ccc(O)c(O)c2)oc2cc(O)cc(O)c12	HEp-2	cell growth or viability, WST-1	48 h	4.96
Cc1ccc(O)cc1	B16F0	cell growth or viability, MTT	48 h	2.72
CCCn1cnc2ccc(/C=C/C(=O)NO)cc2c1=O	SW-620	cell growth or viability, SRB	48 h	5.57
Clc1ccc(N2CCN(Cc3c[nH]c4ncccc34)CC2)cc1	FaDu	cell growth or viability	72 h	< 4.70
COc1cc(Nc2nccc(-c3cnn4nc(OC)ccc34)n2)cc(C(F)(F)F)c1	NCI-H441	cell growth or viability, ATP luminescence		6.24
CC(C)[C@H](N)C(=O)N1CCC[C@H]1B(O)O	NOMO-1	cell growth or viability, ATP luminescence	48 h	6.78
CC(C)/N=C1\c2cc(C(N)=O)nc3c(N)c(Cl)c(N)c(c23)N1C	Calu-3	cell growth or viability		6.11
CCN(CC)CCOC(=O)C1(c2ccc([N+](=O)[O-])cc2)CCCC1	FaDu	cell growth or viability	72 h	< 4.70
O=c1cc(-c2ccc(O)c(O)c2)oc2cc(O)cc(O)c12	HEp-2	cell growth or viability, WST-1	48 h	4.97
CC(C)(C=O)Cc1cc(C(C)(C)C)c(O)c(C(C)(C)C)c1	FaDu	cell growth or viability	72 h	< 4.70
CC(NCCc1ccc(O)cc1)C(O)c1ccc(O)cc1 (stereo not shown)	THP-1	TNF-α release, inhibitor	17 h, LPS-stimulated	5.46
COc1cccc(C(=O)O[C@@H]2CN3Cc4c(cc5c(c4OC)OCO5)[C@@]24C=C[C@H](OC)C[C@@H]34)c1	SAOS-2	cell growth or viability, WST-1		5.16
O=C(/C=C/c1ccc2ncn(CC3CCCC3)c(=O)c2c1)NO	SW-620	cell growth or viability, SRB	48 h	5.92
CCN(CC)CCNC(=O)COc1ccc(OC)cc1	FaDu	cell growth or viability	72 h	< 4.70

Structure (SMILES)	cell line	test	setting	pIC50
COc1ccc(C(=O)O[C@@H]2CN3Cc4c(cc5c(c4OC)OCO5)[C@@]24C=C[C@H](OC)C[C@@H]34)cc1	SAOS-2	cell growth or viability, WST-1		< 5.00
CC(C)[C@H](N)c1nc2cc(-c3ccncc3F)sc2c(=O)[nH]1	CAPAN-1	cell growth or viability, MTT		7.31
COc1c2c(cc3c1OCO3)[C@]13C=C[C@H](OC)C[C@H]1N(C2)C[C@H]3OC(=O)c1cccc(C)c1	SAOS-2	cell growth or viability, WST-1		< 5.00
O=C(/C=C/c1ccc(O)c(O)c1)O[C@@H]1C[C@](O)(C(=O)O)C[C@@H](O)[C@H]1O	HEp-2	cell growth or viability, WST-1	48 h	5.29
CCn1cnc2ccc(/C=C/C(=O)NO)cc2c1=O	SW-620	cell growth or viability, SRB	48 h	5.17
CC(=O)CC(c1ccccc1)c1c(O)c2ccccc2oc1=O (stereo not shown)	FaDu	cell growth or viability	72 h	< 4.70
O=C(/C=C/c1ccc2ncn(Cc3ccccc3F)c(=O)c2c1)NO	SW-620	cell growth or viability, SRB	48 h	5.95
N#Cc1cc([N+](=O)[O-])c2sc(C(N)=O)[n+]([O-])c2c1	THP-1	TNF-α release, inhibitor, ELISA	17 h, LPS-stimulated	5.71
Nc1ncnc2c1ncn2[C@@H]1O[C@H](CO)[C@@H](O)[C@@H]1O	FaDu	cell growth or viability	72 h	< 4.70
Cc1ccc(S(=O)(=O)N[C@@H](Cc2ccccc2)C(=O)CCl)cc1	THP-1	TNF-α release, inhibitor	17 h, LPS-stimulated	5.97
COc1cc2nc(N3CCN(C(=O)c4ccco4)[C@H]4CCCC[C@H]43)nc(N)c2cc1OC (racemic)	FaDu	cell growth or viability	72 h	4.85
N[C@@H](CC(=O)N1CCN(C(c2ccc(F)cc2)c2ccc(F)cc2)CC1)C(=O)N1Cc2ccccc2C1	NOMO-1	cell growth or viability, ATP luminescence	48 h	5.33
Nc1nc(Nc2ccccc2)nc2c1ncn2[C@@H]1O[C@H](CO)[C@@H](O)[C@H]1O	FaDu	cell growth or viability	72 h	< 4.70
Nc1ncnc2c1ncn2[C@@H]1O[C@H](CO)[C@@H](O)[C@H]1O	HEp-2	cell growth or viability, WST-1	48 h	4.31
CCCC1(C)C(C#N)(C#N)C1(C#N)C#N	THP-1	TNF-α release, inhibitor	17 h, LPS-stimulated	5.94
O=C(/C=C/c1ccc2c(=O)n(Cc3cccc(F)c3)cnc2c1)NO	SW-620	cell growth or viability, SRB	48 h	5.78
CNC[C@H](O)c1ccc(O)c(O)c1	THP-1	TNF-α release, inhibitor	17 h, LPS-stimulated	7.15
COc1cccc2c1C(=O)c1c(O)c3c(c(O)c1C2=O)C[C@@](O)(C(=O)CO)C[C@@H]3O[C@H]1C[C@H](N)[C@H](O)[C@H](C)O1	SUM159	cell growth or viability, MTT	48 h	5.40
